Key:
[1] = molecular target: T1, P450BM3 variant V-H10(R47C,A87I) (Priestia megaterium, UniProt P14779, A181T/A185V/A198V/A291V/E253G/F206C/F88I/H237Q/L354V/P143S/R256S/R48C/S227R/T176I/V79N); test: Heme spin shift binding of MCL to P450 variant V-H10; design: species or system Bacillus megaterium
T1 sequence (P14779 1-1049 R48C/V79N/F88I/P143S/T176I/A181T/A185V/A198V/F206C/S227R/H237Q/E253G/R256S/A291V/L354V): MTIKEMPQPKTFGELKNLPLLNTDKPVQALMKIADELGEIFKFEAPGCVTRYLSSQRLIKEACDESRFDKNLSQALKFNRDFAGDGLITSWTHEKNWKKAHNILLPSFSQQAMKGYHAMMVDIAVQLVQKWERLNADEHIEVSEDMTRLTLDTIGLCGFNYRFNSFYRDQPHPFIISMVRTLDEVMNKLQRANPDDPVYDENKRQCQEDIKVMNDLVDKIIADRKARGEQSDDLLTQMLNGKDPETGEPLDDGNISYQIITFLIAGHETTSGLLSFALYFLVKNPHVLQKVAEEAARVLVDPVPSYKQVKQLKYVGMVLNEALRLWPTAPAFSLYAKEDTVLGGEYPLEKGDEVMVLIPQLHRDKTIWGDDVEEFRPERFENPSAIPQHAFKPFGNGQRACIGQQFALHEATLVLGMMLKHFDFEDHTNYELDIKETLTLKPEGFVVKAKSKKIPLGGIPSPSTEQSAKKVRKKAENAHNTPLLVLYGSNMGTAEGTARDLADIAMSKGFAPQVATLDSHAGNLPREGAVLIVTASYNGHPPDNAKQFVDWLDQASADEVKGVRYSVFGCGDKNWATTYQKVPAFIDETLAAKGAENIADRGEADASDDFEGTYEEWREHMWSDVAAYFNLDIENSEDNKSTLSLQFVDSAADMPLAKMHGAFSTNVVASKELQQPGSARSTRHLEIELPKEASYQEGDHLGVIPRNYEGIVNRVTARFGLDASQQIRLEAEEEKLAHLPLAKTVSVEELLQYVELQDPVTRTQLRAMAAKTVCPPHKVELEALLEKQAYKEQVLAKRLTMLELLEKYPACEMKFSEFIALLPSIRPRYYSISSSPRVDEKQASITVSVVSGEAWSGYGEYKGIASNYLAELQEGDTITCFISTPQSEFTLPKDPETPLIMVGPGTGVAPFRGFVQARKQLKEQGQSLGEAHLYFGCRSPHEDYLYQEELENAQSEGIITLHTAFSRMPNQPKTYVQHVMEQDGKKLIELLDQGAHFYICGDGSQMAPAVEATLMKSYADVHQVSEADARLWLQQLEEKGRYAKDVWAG
Outline: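 Purified P450 (3 μM) in 50 mM or 1 M potassium phosphate, pH 8.0, titrated with test compound (5–2000 μM) from a 50 mM ethanol stock. Difference spectra (350–500 nm) were recorded at each step. Absorbance change at 390/420 nm (high/low spin) was fitted to a 1:1 binding model for KD. At least triplicate, room temperature.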

[2] = tested on: AML02 primary AML specimen; test: Cell viability of primary AML specimen AML02; format: cell-based; conditions: Homo sapiens, read-out: AML02 LC50
Outline: (§1)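 Primary AML samples came from consenting donors. Live mononuclear cells were isolated on a Ficoll-Paque density gradient and cryopreserved, with 40–70% viability after thawing. Cells were kept at 37 °C, humidified, 5% CO2.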

[3] = tested on: AML01 primary AML specimen; test: Cell viability of primary AML specimen AML01; format: cell-based; conditions: Homo sapiens, AML01, read-out: AML01 LC50
Outline: as §1

`C=C1C(=O)O[C@H]2[C@H]1CCC(C)=C1CC[C@@](C)(O)[C@@H]12` [MCL, micheliolide] was tested, and the Kd ([1]; 50 mM KPi pH 8.0, room temperature) was 365 ± 53 µM, the Kd ([1]; 1 M KPi buffer (pH 8.0)) was 128 µM and the CC50 [2] was 20.3 µM. It also gave a CC50 [3] of 18.8 µM.

— paper PMC8161485 (ACS Central Science, 2021)
